Assay [1] relates to Escherichia coli. Description: Inhibition of Escherichia coli FimH-mediated hemagglutinination of guinea pig red blood cells assessed as drug level required for > 90% inhibition of hemagglutinination.
The nature of assay [2]: Displacement of 5(6)-FAM-mannoside from Escherichia coli FimH by fluorescence polarization assay. In general terms: In fluorescence polarisation assays a small probe gives low polarisation when free and higher when bound to something large.
Assay [3] in a line: Binding affinity to Escherichia coli FimH by surface plasmon resonance assay. In general terms: Surface plasmon resonance follows binding to a sensor surface in real time, without labels.
For assay [4], the system named is Escherichia coli. Briefly: Selectivity ratio of inhibition of Escherichia coli FimH-mediated hemagglutinination of guinea pig red blood cells to EC50 for Escherichia coli FimH.
Assay [5] is described as follows: Binding affinity to Escherichia coli FimH by fluorescence polarization assay. A digest of the protocol:
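Competitive fluorescence polarization/anisotropy assay. Compounds from 10 mM DMSO stocks were 2-fold serially diluted to 11 final concentrations of 0–10 μM, in duplicate plates. Mix: 200 nM FimH, 20 nM 5(6)-FAM-labelled mannoside tracer, 50 mM Tris, 100 mM NaCl, 1 mM EDTA, 5 μg BSA, 5 mM BME. Anisotropy was averaged over 100 readings/well and fitted to a one-site competition curve, with a mannoside positive control.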

Assay [6] has as its system Escherichia coli. Description: Ratio of alpha-D-heptylmannoside to compound inhibitory activity against Escherichia coli FimH-mediated hemagglutinination of guinea pig red blood cells.

Consider `NC(=O)c1cccc(O[C@H]2O[C@H](CO)[C@@H](O)[C@H](O)[C@@H]2O)c1`, for which, in the assay on Escherichia coli [1], the Activity worked out at 16 µM.
The same measure, in the same setting: then `O=C1Cc2cc(O[C@H]3O[C@H](CO)[C@@H](O)[C@H](O)[C@@H]3O)ccc2O1`, with 8 µM.
On to `CNC(=O)c1cccc(-c2ccc(O[C@H]3O[C@H](CO)[C@@H](O)[C@H](O)[C@@H]3O)cc2)c1`, for which the EC50 (as a rule, the midpoint of the concentration-response curve) in assay [2] worked out at 75 nM. Moreover, the Activity in the assay with Escherichia coli [1] is 1 µM.
Regarding `NC(=O)c1ccc(O[C@H]2O[C@H](CO)[C@@H](O)[C@H](O)[C@@H]2O)cc1`, the Activity in the assay with Escherichia coli [1] amounted to 15 µM.
`CCCCO[C@H]1O[C@H](CO)[C@@H](O)[C@H](O)[C@@H]1O` [BUTYLALPHAMAN] showed an EC50 in assay [2] of 245 nM. Further, the Activity in the assay with Escherichia coli [1] was determined as 125 µM. For the same molecule, in assay [3], binding was characterised by a dissociation constant (Kd) of 151 nM.
In the case of `COc1ccc(O[C@H]2O[C@H](CO)[C@@H](O)[C@H](O)[C@@H]2O)cc1`, the Activity in the assay on Escherichia coli [1] was found to be 8 µM.
Take `COC(=O)c1ccc(-c2ccc(O[C@H]3O[C@H](CO)[C@@H](O)[C@H](O)[C@@H]3O)cc2)cc1`: the EC50 in assay [2] turned out to be 59 nM. In addition, in the assay with Escherichia coli [1], the Activity stood at 4 µM.
For the molecule `CC(=O)Nc1cccc(-c2ccc(O[C@H]3O[C@H](CO)[C@@H](O)[C@H](O)[C@@H]3O)cc2)c1`, in assay [2], a half-maximal effect (EC50) was put at 70 nM. Moreover, the Activity in the assay on Escherichia coli [1] is 2 µM.
For `CC(=O)Nc1ccc(O[C@H]2O[C@H](CO)[C@@H](O)[C@H](O)[C@@H]2O)cc1`, in that order: 122 nM and 8 µM.
Turning to `CNC(=O)c1cc(C(=O)NC)cc(-c2ccc(O[C@H]3O[C@H](CO)[C@@H](O)[C@H](O)[C@@H]3O)cc2)c1`, the Selectivity ratio in the assay on Escherichia coli [4] came out at 4. In assay [2], this molecule came in with an EC50 of 87 nM. Moreover, the Activity with Escherichia coli [1] stood at 0.37 µM.
Consider `OCc1cccc(-c2ccc(O[C@H]3O[C@H](CO)[C@@H](O)[C@H](O)[C@@H]3O)cc2)c1`, for which the Activity in the assay on Escherichia coli [1] stood at 3 µM.
Same read-out and setting: then `OC[C@H]1O[C@H](Oc2ccc(-c3ccccc3O)cc2)[C@@H](O)[C@@H](O)[C@@H]1O`, with 8 µM.
The same measure, in the same setting: for `N#Cc1ccccc1-c1ccc(O[C@H]2O[C@H](CO)[C@@H](O)[C@H](O)[C@@H]2O)cc1` the value was 2 µM.
As to `N#Cc1ccccc1O[C@H]1O[C@H](CO)[C@@H](O)[C@H](O)[C@@H]1O`, the Activity in the assay on Escherichia coli [1] worked out at 6 µM.
Regarding `COC(=O)c1cc(C(=O)OC)cc(-c2ccc(O[C@H]3O[C@H](CO)[C@@H](O)[C@H](O)[C@@H]3O)cc2)c1`, the Selectivity ratio in the assay with Escherichia coli [4] was 2. The EC50 in assay [2] was 77 nM. Moreover, the Activity with Escherichia coli [1] was determined as 0.15 µM.
Regarding `OC[C@H]1O[C@H](Oc2ccc(-c3cccnc3)cc2)[C@@H](O)[C@@H](O)[C@@H]1O`, in the assay with Escherichia coli [1], the Activity was determined as 2 µM.
With `CC(=O)Nc1ccccc1O[C@H]1O[C@H](CO)[C@@H](O)[C@H](O)[C@@H]1O`, the Activity in the assay with Escherichia coli [1] is 125 µM.
On the same count and under the same terms, for `OCc1ccccc1-c1ccc(O[C@H]2O[C@H](CO)[C@@H](O)[C@H](O)[C@@H]2O)cc1` the value was 16 µM; for `Cc1ccc(O[C@H]2O[C@H](CO)[C@@H](O)[C@H](O)[C@@H]2O)cc1`, 8 µM.
Same read-out and setting: for `N#Cc1cccc(-c2ccc(O[C@H]3O[C@H](CO)[C@@H](O)[C@H](O)[C@@H]3O)cc2)c1` the value was 1 µM.
Regarding `COC(=O)Cc1ccc(O[C@H]2O[C@H](CO)[C@@H](O)[C@H](O)[C@@H]2O)cc1`, in the assay with Escherichia coli [1], the Activity worked out at 30 µM.
`CC(=O)Nc1cccc(O[C@H]2O[C@H](CO)[C@@H](O)[C@H](O)[C@@H]2O)c1`: the concentration for a half-maximal effect (EC50) in assay [2] was 160 nM. In addition, the Activity with Escherichia coli [1] turned out to be 12 µM.
With `OC[C@H]1O[C@H](Oc2cccc(Cl)c2)[C@@H](O)[C@@H](O)[C@@H]1O`, the Activity with Escherichia coli [1] turned out to be 8 µM.
On to `O=C(O)c1cc(C(=O)NCCCCO[C@H]2O[C@H](CO)[C@@H](O)[C@H](O)[C@@H]2O)cc(-c2c3ccc(=O)cc-3oc3cc(O)ccc23)c1`, for which the affinity in assay [5], expressed as Kd, was 170 nM. The Activity with Escherichia coli [1] stood at 125 µM.
Take `CS(=O)(=O)Nc1cccc(-c2ccc(O[C@H]3O[C@H](CO)[C@@H](O)[C@H](O)[C@@H]3O)cc2)c1`: a half-maximal effect in assay [2] (EC50) was put at 97 nM. For the same molecule, the Activity in the assay with Escherichia coli [1] was found to be 2 µM.
As to `O=C(NCCOCCNC(=O)c1cccc(-c2ccc(O[C@H]3O[C@H](CO)[C@@H](O)[C@H](O)[C@@H]3O)cc2)c1)c1cccc(-c2ccc(O[C@H]3O[C@H](CO)[C@@H](O)[C@H](O)[C@@H]3O)cc2)c1`, the Activity in the assay on Escherichia coli [1] amounted to 0.75 µM.
The same measure, in the same setting: for `O=[N+]([O-])c1ccc(O[C@H]2O[C@H](CO)[C@@H](O)[C@H](O)[C@@H]2O)cc1` the value was 31 µM.
Still for that read-out and setting: for `OC[C@H]1O[C@H](Oc2ccc3ccccc3c2)[C@@H](O)[C@@H](O)[C@@H]1O` the value was 6 µM.
As for `OC[C@H]1O[C@H](Oc2ccc(Cl)cc2)[C@@H](O)[C@@H](O)[C@@H]1O`, the Activity with Escherichia coli [1] worked out at 32 µM.
On the same count and under the same terms, for `O=C(O)c1cc(C(=O)O)cc(-c2ccc(O[C@H]3O[C@H](CO)[C@@H](O)[C@H](O)[C@@H]3O)cc2)c1` the value was 2 µM; for `CS(=O)(=O)Nc1ccccc1-c1ccc(O[C@H]2O[C@H](CO)[C@@H](O)[C@H](O)[C@@H]2O)cc1`, 12 µM.
Still for that read-out and setting: for `OC[C@H]1O[C@H](Oc2ccc(-c3cccc(O)c3)cc2)[C@@H](O)[C@@H](O)[C@@H]1O` the value was 4 µM; for `CC(=O)Oc1cccc(O[C@H]2O[C@H](CO)[C@@H](O)[C@H](O)[C@@H]2O)c1`, 16 µM.
Turning to `O=C(NCCOCCOCCNC(=O)c1cccc(-c2ccc(O[C@H]3O[C@H](CO)[C@@H](O)[C@H](O)[C@@H]3O)cc2)c1)c1cccc(-c2ccc(O[C@H]3O[C@H](CO)[C@@H](O)[C@H](O)[C@@H]3O)cc2)c1`, the Ratio in the assay on Escherichia coli [6] turned out to be 8.
Turning to `CNS(=O)(=O)c1ccccc1-c1ccc(O[C@H]2O[C@H](CO)[C@@H](O)[C@H](O)[C@@H]2O)cc1`, the Activity with Escherichia coli [1] worked out at 4 µM.
Same read-out and setting: then `COC(=O)c1ccc(-c2cccc(O[C@H]3O[C@H](CO)[C@@H](O)[C@H](O)[C@@H]3O)c2)cc1`, with 6 µM.
On the same count and under the same terms, for `COC(=O)c1cc2cc(O[C@H]3O[C@H](CO)[C@@H](O)[C@H](O)[C@@H]3O)ccc2s1` the value was 2 µM; for `OCc1ccc(-c2ccc(O[C@H]3O[C@H](CO)[C@@H](O)[C@H](O)[C@@H]3O)cc2)cc1`, 6 µM; for `O=c1[nH]c2ccc(O[C@H]3O[C@H](CO)[C@@H](O)[C@H](O)[C@@H]3O)cc2o1`, 4 µM.
Still for that read-out and setting: for `COc1cccc(-c2ccc(O[C@H]3O[C@H](CO)[C@@H](O)[C@H](O)[C@@H]3O)cc2)c1` the value was 1.5 µM.
Turning to `OC[C@H]1O[C@H](Oc2ccccc2Cl)[C@@H](O)[C@@H](O)[C@@H]1O`, the Activity in the assay on Escherichia coli [1] was 4 µM.
Turning to `COC(=O)c1cc(O[C@H]2O[C@H](CO)[C@@H](O)[C@H](O)[C@@H]2O)cc(C(=O)OC)c1`, the EC50 in assay [2] was 91 nM. Further, the Activity with Escherichia coli [1] was determined as 2 µM.
For `NC(=O)c1cccc(-c2ccc(O[C@H]3O[C@H](CO)[C@@H](O)[C@H](O)[C@@H]3O)cc2)c1`, in that order: 78 nM and 2 µM.
The corresponding values for `COC(=O)c1ccc(O[C@H]2O[C@H](CO)[C@@H](O)[C@H](O)[C@@H]2O)cc1` are 64 nM and 8 µM.
For `N#Cc1cccc(O[C@H]2O[C@H](CO)[C@@H](O)[C@H](O)[C@@H]2O)c1`, in that order: 162 nM and 23 µM.
On to `COC(=O)c1cccc(O[C@H]2O[C@H](CO)[C@@H](O)[C@H](O)[C@@H]2O)c1`, for which, in assay [2], the EC50 stood at 84 nM. Besides, the Activity in the assay on Escherichia coli [1] was 6 µM.
With `N#Cc1ccc(-c2ccc(O[C@H]3O[C@H](CO)[C@@H](O)[C@H](O)[C@@H]3O)cc2)cc1`, the Activity with Escherichia coli [1] was 8 µM.
`COC(=O)c1cccc(-c2ccc(O[C@H]3O[C@H](CO)[C@@H](O)[C@H](O)[C@@H]3O)cc2)c1`: a half-maximal response in assay [2] (EC50) required 52 nM. Moreover, the Activity in the assay with Escherichia coli [1] was found to be 1 µM.
For `OC[C@H]1O[C@H](Oc2ccc(-c3ccncc3)cc2)[C@@H](O)[C@@H](O)[C@@H]1O`, the Activity with Escherichia coli [1] was determined as 2 µM.
Turning to `COC(=O)c1cc2ccc(O[C@H]3O[C@H](CO)[C@@H](O)[C@H](O)[C@@H]3O)cc2s1`, the Activity in the assay with Escherichia coli [1] is 2 µM.
For the molecule `O=C(O)c1cccc(-c2ccc(O[C@H]3O[C@H](CO)[C@@H](O)[C@H](O)[C@@H]3O)cc2)c1`, the half-maximal effective concentration (EC50) in assay [2] is 99 nM. Further, the Activity with Escherichia coli [1] was found to be 4 µM.
On to `N#Cc1ccc(O[C@H]2O[C@H](CO)[C@@H](O)[C@H](O)[C@@H]2O)cc1`, for which the Activity with Escherichia coli [1] was found to be 30 µM.
On the same count and under the same terms, for `CNS(=O)(=O)c1cccc(-c2ccc(O[C@H]3O[C@H](CO)[C@@H](O)[C@H](O)[C@@H]3O)cc2)c1` the value was 1 µM.
Regarding `O=C(O)c1cccc(O[C@H]2O[C@H](CO)[C@@H](O)[C@H](O)[C@@H]2O)c1`, the Activity in the assay with Escherichia coli [1] turned out to be 60 µM.
Same read-out and setting: then `NC(=O)c1ccccc1-c1ccc(O[C@H]2O[C@H](CO)[C@@H](O)[C@H](O)[C@@H]2O)cc1`, with 6 µM; and `O=[N+]([O-])c1cccc(O[C@H]2O[C@H](CO)[C@@H](O)[C@H](O)[C@@H]2O)c1`, with 16 µM.
On to `CCCCCCCO[C@H]1O[C@H](CO)[C@@H](O)[C@H](O)[C@@H]1O`, for which the half-maximal effective concentration (EC50) in assay [2] stood at 89 nM. Moreover, the Activity in the assay on Escherichia coli [1] turned out to be 15 µM. Further, the Kd – broadly, a measure of binding affinity in units of concentration – in assay [3] was 5 nM.
For `O=C(c1ccccc1)c1cccc(O[C@H]2O[C@H](CO)[C@@H](O)[C@H](O)[C@@H]2O)c1`, the Activity with Escherichia coli [1] was determined as 8 µM.
Same read-out and setting: then `O=[N+]([O-])c1ccc(-c2ccc(O[C@H]3O[C@H](CO)[C@@H](O)[C@H](O)[C@@H]3O)cc2)cc1`, with 2 µM.
In turn, `OC[C@H]1O[C@H](Oc2ccccc2)[C@@H](O)[C@@H](O)[C@@H]1O` registered an EC50 in assay [2] of 114 nM. In addition, in the assay on Escherichia coli [1], the Activity was 30 µM.
On to `OC[C@H]1O[C@H](OCc2ccccc2)[C@@H](O)[C@@H](O)[C@@H]1O`, for which it took 187 nM to reach a half-maximal effect in assay [2] (EC50).

Source of the values: ChEMBL document CHEMBL1177710, “Structure-based drug design and optimization of mannoside bacterial FimH antagonists” (J Med Chem, 2010).
